Reference: ChEMBL document CHEMBL1139422, “Design, synthesis and biological evaluation of novel compounds with conjugated structure as anti-tumor agents” (Bioorg Med Chem, 2008)
Activity calls are given as the source filed them. The rule behind the calls is not given here.

Tests used:
[1] = test system: PC-3; assay: Antiproliferative activity against human PC3 cells after 48 hrs by MTT assay; type: functional, cell-based; details: PC-3, 48 h
How it was run: (§1)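 Cells seeded at 4000/well; compounds (10 mg/mL DMSO stock, diluted in medium) added 24 h after seeding, in duplicate. Incubation 48 h at 37 °C, 5% CO2. MTT (20 µL of 5 mg/mL in PBS) then added for 4 h at 37 °C, and the signal read at 570 nm.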

[2] = test system: HCT-116; assay: Antiproliferative activity against human HCT116 cells after 48 hrs by MTT assay; type: functional, cell-based; details: HCT-116, 48 h; how it was run: as §1
[3] = test system: HepG2; assay: Antiproliferative activity against human HepG2 cells after 48 hrs by MTT assay; type: functional, cell-based; details: HepG2, 48 h; how it was run: as §1
[4] = test system: A549; assay: Antiproliferative activity against human A549 cells after 48 hrs by MTT assay; type: functional, cell-based; details: A549, 48 h; how it was run: as §1
[5] = test system: U-937; assay: Cell cycle arrest in human U937 cells assessed as accumulation at G1 phase at 5 uM after 24 hrs by flow cytometry; type: functional, cell-based
How it was run: (§2)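 U937 cells were grown in RPMI with 10% FCS, penicillin/streptomycin, amphotericin-B, 10 mM Hepes and 2 mM glutamine, and held at 200,000 cells/mL. Cells were treated 24 h with compounds in DMSO. 2.5×10^5 cells were resuspended in hypotonic buffer (0.1% Triton X-100, 0.1% sodium citrate, 50 µg/mL PI, RNase A) for 30 min in the dark, then analysed by flow cytometry. Values are means of independent duplicates.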

[6] = test system: U-937; assay: Induction of apoptosis in human U937 cells assessed as caspase 3 activation at 5 uM after 24 hrs by FACS analysis; type: functional, cell-based
How it was run: (§3)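 U937 cells were grown in supplemented RPMI at 200,000 cells/mL. Compounds in DMSO were given at 5 µM for 24 h or 30 h, or at 0.5 µM for 28 h. Apoptosis was analysed by FACS. Values are means of independent duplicates.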

[7] = target: Histone deacetylase 1 (Homo sapiens, UniProt Q13547); assay: Inhibition of human recombinant HDAC1 using Fluor de Lys as substrate by fluorimetric assay
How it was run: (§4)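 Purified recombinant HDAC1 or HDAC4 was incubated with acetylated-lysine Fluor de Lys substrate, with or without inhibitor. Developer was then added to give the fluorophore, and fluorescence was read. IC50 values are means of at least three experiments. SI is IC50(HDAC1)/IC50(HDAC4).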

[8] = target: Histone deacetylase 4 (Homo sapiens, UniProt P56524); assay: Inhibition of human recombinant HDAC4 using Fluor de Lys as substrate by fluorimetric assay; how it was run: as §4
[9] = organism: Homo sapiens; assay: Selectivity index, ratio of IC50 for human recombinant HDAC1 to IC50 for human recombinant HDAC4; how it was run: as §4
[10] = target: T1, Protein deacetylase HDAC6 (Homo sapiens) (UniProt Q9UBN7); assay: Inhibition of HDAC6 in human U937 cells assessed as induction of alpha-tubulin acetylation after 24 hrs by Western blot analysis; type: cell-based; details: U-937
T1 sequence (whole entry): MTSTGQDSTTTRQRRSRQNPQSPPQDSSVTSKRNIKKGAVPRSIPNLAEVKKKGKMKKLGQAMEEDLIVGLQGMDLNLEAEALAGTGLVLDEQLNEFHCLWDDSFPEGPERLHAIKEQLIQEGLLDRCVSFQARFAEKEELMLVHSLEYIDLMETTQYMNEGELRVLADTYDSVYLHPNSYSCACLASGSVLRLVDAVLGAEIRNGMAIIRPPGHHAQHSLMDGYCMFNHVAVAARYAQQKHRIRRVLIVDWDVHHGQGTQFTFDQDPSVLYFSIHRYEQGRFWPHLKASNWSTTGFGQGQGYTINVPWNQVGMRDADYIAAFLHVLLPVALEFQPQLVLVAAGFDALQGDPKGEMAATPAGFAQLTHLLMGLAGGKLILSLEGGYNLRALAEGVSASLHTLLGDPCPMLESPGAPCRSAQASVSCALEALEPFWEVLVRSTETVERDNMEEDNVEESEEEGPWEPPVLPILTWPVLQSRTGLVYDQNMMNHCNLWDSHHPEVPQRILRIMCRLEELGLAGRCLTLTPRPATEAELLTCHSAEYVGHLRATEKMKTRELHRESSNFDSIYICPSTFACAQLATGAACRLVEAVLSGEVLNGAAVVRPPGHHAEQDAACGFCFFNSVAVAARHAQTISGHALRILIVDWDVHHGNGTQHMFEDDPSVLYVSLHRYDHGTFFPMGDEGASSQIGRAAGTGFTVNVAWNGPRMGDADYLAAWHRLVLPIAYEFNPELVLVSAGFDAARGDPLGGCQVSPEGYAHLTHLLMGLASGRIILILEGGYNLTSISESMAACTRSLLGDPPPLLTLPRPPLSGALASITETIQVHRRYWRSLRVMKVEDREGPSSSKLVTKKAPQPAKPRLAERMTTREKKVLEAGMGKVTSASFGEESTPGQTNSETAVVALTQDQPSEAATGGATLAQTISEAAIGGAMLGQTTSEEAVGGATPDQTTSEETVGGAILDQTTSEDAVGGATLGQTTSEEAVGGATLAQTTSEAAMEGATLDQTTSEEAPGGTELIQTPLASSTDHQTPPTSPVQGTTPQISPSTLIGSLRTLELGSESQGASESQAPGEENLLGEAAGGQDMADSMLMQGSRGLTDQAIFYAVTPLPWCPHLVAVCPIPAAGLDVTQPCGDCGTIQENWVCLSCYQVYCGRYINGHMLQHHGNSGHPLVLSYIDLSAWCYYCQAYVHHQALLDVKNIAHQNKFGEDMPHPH
How it was run: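 U937 cells were treated for 24 h. Total protein extract (50 µg) was run on a 10% polyacrylamide gel and blotted for acetylated α-tubulin (1:500), with total ERK as the loading control.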

[11] = test system: U-937; assay: Induction of p21waf1/CIP1 expression in human U937 cells after 24 hrs by Western blot analysis; type: functional, cell-based
How it was run: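 U937 cells were treated for 24 h. Total protein extracts (50 µg) were run on a 15% polyacrylamide gel and blotted for p21 (1:500), with tubulin as the loading control.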

[12] = test system: U-937; assay: Cell cycle arrest in human U937 cells assessed as accumulation at S phase at 5 uM after 24 hrs by flow cytometry; type: functional, cell-based; how it was run: as §2
[13] = test system: U-937; assay: Induction of apoptosis in human U937 cells assessed as caspase 3 activation at 5 uM after 30 hrs by FACS analysis; type: functional, cell-based; how it was run: as §3
[14] = test system: U-937; assay: Increase in granulocytic differentiation in human U937 cells assessed as CD11c expression at 5 uM after 30 hrs by FACS analysis; type: functional, cell-based
How it was run: (§5)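 U937 cells were grown in RPMI with 10% FCS, 10 mM Hepes and 2 mM glutamine at 200,000 cells/mL. Compounds in DMSO were given for 30 h (5 µM) or 28 h (0.5 µM). Cells were stained for surface antigen for 30 min at 4 °C in the dark, washed, and resuspended in PBS with propidium iodide. PI-positive cells were excluded from the FACS analysis. Values are means of independent quadruplicates.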

[15] = test system: U-937; assay: Induction of monocytic differentiation in human U937 cells assessed as CD14 expression at 5 uM after 30 hrs by FACS analysis; type: functional, cell-based; how it was run: as §5

Chain of Histone deacetylase 4 (P56524 whole entry): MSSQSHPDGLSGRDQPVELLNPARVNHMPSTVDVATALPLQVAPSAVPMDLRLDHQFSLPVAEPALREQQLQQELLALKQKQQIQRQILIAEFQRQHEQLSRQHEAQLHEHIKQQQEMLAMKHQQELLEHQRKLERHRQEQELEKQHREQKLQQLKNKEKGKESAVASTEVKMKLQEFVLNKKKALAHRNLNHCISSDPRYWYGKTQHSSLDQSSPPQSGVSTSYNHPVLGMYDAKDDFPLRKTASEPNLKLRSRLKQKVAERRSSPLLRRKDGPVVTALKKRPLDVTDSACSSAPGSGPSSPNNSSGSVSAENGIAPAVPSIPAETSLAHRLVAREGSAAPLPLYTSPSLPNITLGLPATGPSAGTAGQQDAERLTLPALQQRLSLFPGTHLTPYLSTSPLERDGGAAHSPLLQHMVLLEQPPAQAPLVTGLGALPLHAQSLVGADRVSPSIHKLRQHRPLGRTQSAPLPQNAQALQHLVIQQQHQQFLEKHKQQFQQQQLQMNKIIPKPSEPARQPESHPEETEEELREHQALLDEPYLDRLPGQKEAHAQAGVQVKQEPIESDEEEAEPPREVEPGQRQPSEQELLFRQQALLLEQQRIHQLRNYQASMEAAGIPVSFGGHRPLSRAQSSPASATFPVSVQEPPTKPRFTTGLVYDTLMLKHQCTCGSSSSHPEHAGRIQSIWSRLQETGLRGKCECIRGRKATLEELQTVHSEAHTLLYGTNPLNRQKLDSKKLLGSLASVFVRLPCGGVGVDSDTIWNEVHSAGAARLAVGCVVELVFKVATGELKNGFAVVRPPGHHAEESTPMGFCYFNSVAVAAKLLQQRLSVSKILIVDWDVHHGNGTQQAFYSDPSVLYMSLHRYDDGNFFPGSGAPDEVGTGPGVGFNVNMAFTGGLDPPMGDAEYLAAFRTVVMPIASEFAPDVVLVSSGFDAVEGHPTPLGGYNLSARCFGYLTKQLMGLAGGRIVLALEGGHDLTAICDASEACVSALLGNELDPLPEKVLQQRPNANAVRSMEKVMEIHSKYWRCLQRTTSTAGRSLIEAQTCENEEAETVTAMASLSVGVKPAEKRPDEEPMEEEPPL
Chain of Histone deacetylase 1 (Q13547 whole entry): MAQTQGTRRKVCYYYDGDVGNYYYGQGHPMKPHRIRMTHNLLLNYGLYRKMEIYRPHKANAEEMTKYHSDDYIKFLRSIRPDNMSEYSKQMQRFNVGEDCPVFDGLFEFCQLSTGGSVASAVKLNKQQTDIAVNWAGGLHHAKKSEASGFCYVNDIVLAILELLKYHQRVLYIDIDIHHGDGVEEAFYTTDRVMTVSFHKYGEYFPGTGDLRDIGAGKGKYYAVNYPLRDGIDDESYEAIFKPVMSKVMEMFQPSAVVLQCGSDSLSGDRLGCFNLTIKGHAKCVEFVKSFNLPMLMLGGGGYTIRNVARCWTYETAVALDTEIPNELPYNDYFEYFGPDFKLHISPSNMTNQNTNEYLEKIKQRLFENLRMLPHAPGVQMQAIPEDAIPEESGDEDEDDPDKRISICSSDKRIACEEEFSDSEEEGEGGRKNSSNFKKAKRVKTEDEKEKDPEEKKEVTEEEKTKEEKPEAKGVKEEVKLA

Structure (SMILES) | IC50 [1] | IC50 [2] | IC50 [3] | IC50 [4] | Activity [5] | Activity [6] | IC50 [7] | IC50 [8] | Ratio IC50 [9] | Activity [10] | Activity [11] | Activity [12] | Activity [13] | Activity [14] | Activity [15]
Nc1ccccc1NC(=O)c1ccc(CNC(=O)OCc2cccnc2)cc1 [ENTINOSTAT] | 59.1 µM | 27.5 µM | 60.1 µM |  |  |  |  |  |  |  |  |  |  |  | 
CC(=O)O[C@H]1C(=O)[C@@]2(C)[C@H]([C@H](OC(=O)c3ccccc3)[C@]3(O)C[C@H](OC(=O)[C@H](O)[C@@H](NC(=O)c4ccccc4)c4ccccc4)C(C)=C1C3(C)C)[C@]1(OC(C)=O)CO[C@@H]1C[C@@H]2O [PACLITAXEL] | 2.73 µM |  | 0.62 µM | 13.1 µM |  |  |  |  |  |  |  |  |  |  | 
O=C(/C=C/c1ccc(/C=C/C(=O)c2ccc(F)cc2)o1)NO | 40.1 µM | 2.82 µM | 12 µM |  | Active | Active | 15 µM | 7.68 µM | 2 | Active | Active |  |  |  | 
COc1ccc2cc(C(=O)/C=C/c3ccc(/C=C/C(=O)NO)o3)ccc2c1 | 36.3 µM | 2.06 µM | 6.22 µM |  |  | Active | 11 µM | 4.04 µM | 2.7 | Active | Active | Active |  |  | 
O=C(NO)c1ccc(/C=C/c2ccc(O)cc2)o1 | 21.8 µM | 2.73 µM | 20.9 µM | 86.4 µM |  |  | 43.1 µM | 57.1 µM | 0.76 |  |  |  | Active | Active | inactive
O=C(/C=C/c1ccc(/C=C/C(=O)c2ccc(Cl)cc2)o1)NO | 1.35 µM | 2.01 µM | 6.74 µM | 98.1 µM | Active |  | 15.7 µM | 6.03 µM | 2.6 | Active | Active |  |  |  | 
Cc1ccc(C(=O)/C=C/c2ccc(/C=C/C(=O)NO)o2)cc1 | 16 µM | 0.54 µM | 16 µM | 48.6 µM |  | Active | 13.2 µM | 1.1 µM | 11.9 |  |  | Active |  |  | 
COc1cccc(/C=C/c2ccc(C(=O)NO)o2)c1O | 35.1 µM |  |  |  |  |  | 50.1 µM | 42.8 µM | 1.17 |  |  |  |  |  | 
O=C(/C=C/c1ccc(/C=C/C(=O)c2cc(Cl)ccc2Cl)o1)NO | 24.7 µM | 4.12 µM | 48.3 µM | 27.1 µM | Active |  | 4.72 µM | 4.31 µM | 1.1 | Active | Active |  |  |  | 
O=C(NO)c1ccc(/C=C/c2cccc(Cl)c2Cl)o1 | 39.2 µM | 3.39 µM | 37.2 µM | 23.6 µM |  |  | 25.3 µM | 49.3 µM | 0.51 |  |  |  |  |  | 
O=C(/C=C/c1ccc(/C=C/C(=O)c2cccc(Cl)c2)o1)NO | 9.6 µM | 1.51 µM | 54.5 µM | 18.9 µM | Active | Active | 12.6 µM | 12.9 µM | 1 | Active | Active |  |  |  | 
O=C(/C=C/c1ccc(/C=C/C(=O)c2ccc(Cl)cc2Cl)o1)NO | 16.2 µM | 6.73 µM | 13.5 µM | 88.1 µM |  | Active | 4.29 µM | 8.19 µM | 0.5 | Active | Active | Active |  |  | 
CC(C)c1ccc(C(=O)/C=C/c2ccc(/C=C/C(=O)NO)o2)cc1 | 2.27 µM | 0.49 µM | 35.9 µM | 56.7 µM | Active |  | 24.1 µM | 4.89 µM | 4.9 | Active | Active |  |  |  | 
O=C(NO)c1ccc(/C=C/c2ccc3c(c2)OCO3)o1 | 45.9 µM | 4.98 µM | 33.6 µM | 63.6 µM |  |  | 29.6 µM | 85.6 µM | 0.34 |  |  |  |  |  | 
